Results taken from ChEMBL document CHEMBL4304753, “Identification of New Small-Molecule Inducers of Estrogen-related Receptor α (ERRα) Degradation” (ACS Med Chem Lett, 2019).
Calls of active or inactive are those of the source. No cut-off for these calls is given here.

Tests used:
[1] = biological target: T1, Steroid hormone receptor ERR1 (Homo sapiens) (UniProt P11474); assay: Ratio of IC50 for XCT790 to IC50 for test compound for binding affinity to GST-tagged ERRalpha-LBD (unknown origin) using fluorescein-conjugated coactivator PGC-1alpha incubated for 1 hr by TR-FRET assay
T1 sequence (whole entry): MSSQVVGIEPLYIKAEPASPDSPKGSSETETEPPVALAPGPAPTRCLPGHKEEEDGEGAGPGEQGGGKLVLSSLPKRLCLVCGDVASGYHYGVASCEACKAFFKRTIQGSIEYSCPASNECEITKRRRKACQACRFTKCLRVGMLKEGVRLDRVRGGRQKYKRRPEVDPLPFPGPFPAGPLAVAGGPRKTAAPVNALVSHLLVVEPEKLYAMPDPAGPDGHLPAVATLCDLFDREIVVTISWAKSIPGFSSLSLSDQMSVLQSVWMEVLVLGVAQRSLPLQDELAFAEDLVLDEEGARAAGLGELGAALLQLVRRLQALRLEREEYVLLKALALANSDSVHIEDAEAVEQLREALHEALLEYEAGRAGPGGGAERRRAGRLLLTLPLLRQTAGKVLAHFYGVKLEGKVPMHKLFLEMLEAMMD

[2] = biological target: T2, Steroid hormone receptor ERR1 (Homo sapiens, UniProt P11474); assay: Binding affinity to GST-tagged ERRalpha-LBD (unknown origin) using fluorescein-conjugated coactivator PGC-1alpha incubated for 1 hr by TR-FRET assay
T2 sequence (P11474 whole entry): T1 sequence (whole entry)

[3] = biological target: T3, von Hippel-Lindau disease tumor suppressor/Steroid hormone receptor ERR1 (Homo sapiens) (UniProt P11474+P40337); assay: Protac activity at VHL/ERRalpha in human MDA-MB-231 cells assessed as induction of […] degradation at 1 uM incubated for 4 hrs by Western blot analysis; format: cell-based
T3 sequence (P40337 whole entry, looked up, one chain of several): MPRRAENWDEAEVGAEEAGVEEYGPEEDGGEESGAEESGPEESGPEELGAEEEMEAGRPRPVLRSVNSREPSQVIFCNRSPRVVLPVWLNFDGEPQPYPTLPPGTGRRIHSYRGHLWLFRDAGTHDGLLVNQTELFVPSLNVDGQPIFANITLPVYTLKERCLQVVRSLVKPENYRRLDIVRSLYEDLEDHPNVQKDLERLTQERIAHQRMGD
Procedure, shortened: (§1)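 MDA-MB-231 breast cancer cells were treated at the indicated concentrations for 4.0 h. ERRα protein was measured by Western blot, and % degradation was derived by densitometric image analysis. Values are means of at least three independent experiments.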

[4] = biological target: T3, von Hippel-Lindau disease tumor suppressor/Steroid hormone receptor ERR1 (Homo sapiens); assay: Protac activity at VHL/ERRalpha in human MDA-MB-231 cells assessed as induction of […] degradation at 30 nM incubated for 4 hrs by Western blot analysis relative to control; format: cell-based; procedure, shortened: as §1
[5] = biological target: T3, von Hippel-Lindau disease tumor suppressor/Steroid hormone receptor ERR1 (Homo sapiens); assay: Protac activity at VHL/ERRalpha in human MDA-MB-231 cells assessed as induction of […] degradation at 300 nM incubated for 4 hrs by Western blot analysis relative to control; format: cell-based; procedure, shortened: as §1
[6] = biological target: T3, von Hippel-Lindau disease tumor suppressor/Steroid hormone receptor ERR1 (Homo sapiens); assay: Protac activity at VHL/ERRalpha in human MDA-MB-231 cells assessed as induction of […] degradation at 100 nM incubated for 4 hrs by Western blot analysis relative to control; format: cell-based; procedure, shortened: as §1
[7] = biological target: T3, von Hippel-Lindau disease tumor suppressor/Steroid hormone receptor ERR1 (Homo sapiens); assay: Protac activity at VHL/ERRalpha in human MDA-MB-231 cells assessed as induction of […] degradation at 10 nM incubated for 4 hrs by Western blot analysis relative to control; format: cell-based; procedure, shortened: as §1
[8] = biological target: T3, von Hippel-Lindau disease tumor suppressor/Steroid hormone receptor ERR1 (Homo sapiens); assay: Protac activity at VHL/ERRalpha in human MDA-MB-231 cells assessed as decrease in MCAD protein expression level at 100 nM incubated for 24 hrs by Western blot analysis; format: cell-based
Procedure, shortened: (§2)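 MDA-MB-231 breast cancer cells were exposed to the degrader for 24 h. Protein levels of the ERRα downstream targets ATP5B, MCAD and PDK4 were then assessed by Western blot.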

[9] = biological target: T3, von Hippel-Lindau disease tumor suppressor/Steroid hormone receptor ERR1 (Homo sapiens); assay: Protac activity at VHL/ERRalpha in human MDA-MB-231 cells assessed as induction of […] degradation incubated for 0.5 to 4 hrs by Western blot analysis; format: cell-based
Procedure, shortened: (§3)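 For the time course, MDA-MB-231 cells were exposed to PROTAC at 30 nM. ERRα protein was sampled from 30 min up to 48 h after treatment and analysed by Western blot.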

[10] = biological target: von Hippel-Lindau disease tumor suppressor/Estrogen-related receptor gamma (Homo sapiens) (UniProt P62508+P40337); assay: Protac activity at VHL/ERRgamma in human MDA-MB-231 cells assessed as induction of […] degradation up to 10 uM incubated for 4 hrs by Western blot analysis; format: cell-based
Chain of von Hippel-Lindau disease tumor suppressor/Estrogen-related receptor gamma (Homo sapiens) (P40337 whole entry, looked up): as the sequence (P40337 whole entry, looked up, one chain of several) above
Chain of von Hippel-Lindau disease tumor suppressor/Estrogen-related receptor gamma (Homo sapiens) (P62508 whole entry, looked up): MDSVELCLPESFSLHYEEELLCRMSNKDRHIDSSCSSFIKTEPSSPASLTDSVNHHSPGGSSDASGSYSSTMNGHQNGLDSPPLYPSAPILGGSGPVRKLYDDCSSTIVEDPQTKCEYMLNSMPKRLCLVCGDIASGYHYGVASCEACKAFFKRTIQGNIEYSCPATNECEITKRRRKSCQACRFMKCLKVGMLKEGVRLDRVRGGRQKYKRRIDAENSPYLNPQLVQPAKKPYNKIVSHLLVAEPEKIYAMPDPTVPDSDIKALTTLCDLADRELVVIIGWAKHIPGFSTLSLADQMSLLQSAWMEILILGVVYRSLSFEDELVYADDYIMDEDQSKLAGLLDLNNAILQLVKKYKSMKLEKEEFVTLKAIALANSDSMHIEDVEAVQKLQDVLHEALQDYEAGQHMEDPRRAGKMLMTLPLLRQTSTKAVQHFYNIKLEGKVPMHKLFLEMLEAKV
Procedure, shortened: (§4)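 Levels of the ERRβ and ERRγ homologues were assessed by Western blot in MDA-MB-231 cells after 4.0 h treatment at concentrations up to 10.0 μM.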

[11] = biological target: T3, von Hippel-Lindau disease tumor suppressor/Steroid hormone receptor ERR1 (Homo sapiens); assay: Protac activity at VHL/ERRalpha in human MDA-MB-231 cells assessed as induction of […] degradation incubated for 48 hrs by Western blot analysis; format: cell-based; procedure, shortened: as §3
[12] = biological target: T3, von Hippel-Lindau disease tumor suppressor/Steroid hormone receptor ERR1 (Homo sapiens); assay: Protac activity at VHL/ERRalpha in human MDA-MB-231 cells assessed as induction of […] degradation incubated for 4 hrs by Western blot analysis; format: cell-based; procedure, shortened: as §1
[13] = biological target: T3, von Hippel-Lindau disease tumor suppressor/Steroid hormone receptor ERR1 (Homo sapiens); assay: Protac activity at VHL/ERRalpha in epoxomicin pre-treated human MDA-MB-231 cells assessed as induction of […] degradation at 30 nM incubated for 4 hrs by Western blot analysis; format: cell-based
Procedure, shortened: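 Before treatment with PROTAC at 30 nM for 4.0 h, MDA-MB-231 cells were preincubated with the proteasome inhibitor epoxomicin. ERRα protein was then assessed by Western blot.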

[14] = biological target: T3, von Hippel-Lindau disease tumor suppressor/Steroid hormone receptor ERR1 (Homo sapiens); assay: Protac activity at VHL/ERRalpha in human MDA-MB-231 cells assessed as induction of […] degradation at 3.0 nM incubated for 4 hrs by Western blot analysis; format: cell-based; procedure, shortened: as §1
[15] = biological target: T3, von Hippel-Lindau disease tumor suppressor/Steroid hormone receptor ERR1 (Homo sapiens); assay: Protac activity at VHL/ERRalpha in human MDA-MB-231 cells assessed as decrease in PDK4 protein expression level at 100 nM incubated for 24 hrs by Western blot analysis; format: cell-based; procedure, shortened: as §2
[16] = biological target: von Hippel-Lindau disease tumor suppressor/Steroid hormone receptor ERR2 (Homo sapiens) (UniProt O95718+P40337); assay: Protac activity at VHL/ERRbeta in human MDA-MB-231 cells assessed as induction of […] degradation up to 10 uM incubated for 4 hrs by Western blot analysis; format: cell-based; procedure, shortened: as §4
Chain of von Hippel-Lindau disease tumor suppressor/Steroid hormone receptor ERR2 (Homo sapiens) (O95718 whole entry, looked up): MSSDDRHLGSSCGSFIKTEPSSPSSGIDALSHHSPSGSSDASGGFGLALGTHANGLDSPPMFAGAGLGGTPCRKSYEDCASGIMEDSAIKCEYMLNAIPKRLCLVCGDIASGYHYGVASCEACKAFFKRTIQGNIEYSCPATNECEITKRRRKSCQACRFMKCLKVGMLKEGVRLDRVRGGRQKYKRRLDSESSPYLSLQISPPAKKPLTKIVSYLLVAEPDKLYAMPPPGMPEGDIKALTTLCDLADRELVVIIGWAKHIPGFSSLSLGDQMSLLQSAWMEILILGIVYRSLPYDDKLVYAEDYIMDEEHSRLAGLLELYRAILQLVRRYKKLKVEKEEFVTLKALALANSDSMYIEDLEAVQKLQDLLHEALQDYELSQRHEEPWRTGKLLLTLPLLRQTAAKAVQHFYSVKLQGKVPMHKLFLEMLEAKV
Chain of von Hippel-Lindau disease tumor suppressor/Steroid hormone receptor ERR2 (Homo sapiens) (P40337 whole entry, looked up): as the sequence (P40337 whole entry, looked up, one chain of several) above

[17] = biological target: T3, von Hippel-Lindau disease tumor suppressor/Steroid hormone receptor ERR1 (Homo sapiens); assay: Protac activity at VHL/ERRalpha in human MDA-MB-231 cells assessed as decrease in ATP5B protein expression level at 100 nM incubated for 24 hrs by Western blot analysis; format: cell-based; procedure, shortened: as §2

Structure (SMILES)	IC50 [2] [nM]	Activity [4] [%]	Activity [6] [%]	further results
COc1cc(/C=C(\C#N)C(=O)O)ccc1OCc1ccc(C(F)(F)F)cc1C(F)(F)F	5.67			Ratio IC50 [1]: 11
COc1cc(/C=C(\C#N)C(=O)NCCOCCC(=O)O)ccc1OCc1ccc(C(F)(F)F)cc1C(F)(F)F	4.67			Activity [3]: inactive
COc1cc(/C=C(\C#N)C(N)=O)ccc1OCc1ccc(C(F)(F)F)cc1C(F)(F)F	4.33			
COc1cc(/C=C(\C#N)C(=O)NCCCCC(=O)O)ccc1OCc1ccc(C(F)(F)F)cc1C(F)(F)F	6			
COc1cc(/C=C(\C#N)C(=O)NCCOCCOCCOCCC(=O)N[C@H](C(=O)N2C[C@H](O)C[C@H]2C(=O)NCc2ccc(-c3scnc3C)cc2)C(C)(C)C)ccc1OCc1ccc(C(F)(F)F)cc1C(F)(F)F	7	0	4	Activity [5]: 10%
COc1cc(/C=C(\C#N)C(=O)NCCCC(=O)N[C@H](C(=O)N2C[C@H](O)C[C@H]2C(=O)NCc2ccc(-c3scnc3C)cc2)C(C)(C)C)ccc1OCc1ccc(C(F)(F)F)cc1C(F)(F)F	6.33	58	85	
COc1cc(/C=C(\C#N)C(=O)NCCOCCC(=O)N[C@H](C(=O)N2C[C@H](O)C[C@H]2C(=O)NCc2ccc(-c3scnc3C)cc2)C(C)(C)C)ccc1OCc1ccc(C(F)(F)F)cc1C(F)(F)F	9.33	63	89	Activity [7]: 25%
Cc1ncsc1-c1ccc(CNC(=O)[C@@H]2C[C@@H](O)CN2C(=O)[C@@H](N)C(C)(C)C)cc1				Activity [3]: inactive
COc1cc(/C=C(\C#N)C(=O)NCCC(=O)N[C@H](C(=O)N2C[C@H](O)C[C@H]2C(=O)NCc2ccc(-c3scnc3C)cc2)C(C)(C)C)ccc1OCc1ccc(C(F)(F)F)cc1C(F)(F)F	7.33	28	50	
COc1cc(/C=C(\C#N)C(=O)NCCOCCOCCC(=O)N[C@H](C(=O)N2C[C@H](O)C[C@H]2C(=O)NCc2ccc(-c3scnc3C)cc2)C(C)(C)C)ccc1OCc1ccc(C(F)(F)F)cc1C(F)(F)F	5.33	0	15	Activity [5]: 19%
COc1cc(/C=C(\C#N)C(=O)NCCOCC(=O)N[C@H](C(=O)N2C[C@H](O)C[C@H]2C(=O)NCc2ccc(-c3scnc3C)cc2)C(C)(C)C)ccc1OCc1ccc(C(F)(F)F)cc1C(F)(F)F	11.3	79	92	
COc1cc(/C=C(\C#N)C(=O)NCCCCC(=O)N[C@H](C(=O)N2C[C@@H](O)C[C@H]2C(=O)NCc2ccc(-c3scnc3C)cc2)C(C)(C)C)ccc1OCc1ccc(C(F)(F)F)cc1C(F)(F)F	5.33	6		
COc1cc(/C=C(\C#N)C(=O)NCCCCCCCC(=O)N[C@H](C(=O)N2C[C@H](O)C[C@H]2C(=O)NCc2ccc(-c3scnc3C)cc2)C(C)(C)C)ccc1OCc1ccc(C(F)(F)F)cc1C(F)(F)F	7.67	3	9	
COc1cc(/C=C(\C#N)C(=O)NCCCCCCC(=O)N[C@H](C(=O)N2C[C@H](O)C[C@H]2C(=O)NCc2ccc(-c3scnc3C)cc2)C(C)(C)C)ccc1OCc1ccc(C(F)(F)F)cc1C(F)(F)F	12.3	23	71	
COc1cc(/C=C(\C#N)C(=O)NCCCCC(=O)N[C@H](C(=O)N2C[C@H](O)C[C@H]2C(=O)NCc2ccc(-c3scnc3C)cc2)C(C)(C)C)ccc1OCc1ccc(C(F)(F)F)cc1C(F)(F)F	12.7	83	96	Activity [8]: Active; Activity [9]: Active; Activity [10]: inactive; Activity [11]: inactive; Activity [12]: Dose-dependent effect; Activity [13]: inactive; Activity [14]: Active; Activity [15]: Active; Activity [16]: inactive; Activity [17]: Active; Activity [7]: 39%
COCCNC(=O)/C(C#N)=C/c1ccc(OCc2ccc(C(F)(F)F)cc2C(F)(F)F)c(OC)c1	4.33			
COC(=O)/C(C#N)=C/c1ccc(OCc2ccc(C(F)(F)F)cc2C(F)(F)F)c(OC)c1	20.3			
COc1cc(/C=C2\SC(=O)N(CCOCCC(=O)N[C@H](C(=O)N3C[C@H](O)C[C@H]3C(=O)NCc3ccc(-c4scnc4C)cc3)C(C)(C)C)C2=O)ccc1Oc1ccc(C#N)cc1C(F)(F)F	8	1	40	
COc1cc(/C=C(\C#N)C(=O)NCCCCCC(=O)N[C@H](C(=O)N2C[C@H](O)C[C@H]2C(=O)NCc2ccc(-c3scnc3C)cc2)C(C)(C)C)ccc1OCc1ccc(C(F)(F)F)cc1C(F)(F)F	5.67	58	78	
